Results reported in ChEMBL document CHEMBL1140233, “Synthesis and preliminary biological evaluation of novel pyrazolo[1,5-a]pyrazin-4(5H)-one derivatives as potential agents against A549 lung cancer cells” (Bioorg Med Chem, 2008).
Calls of active or inactive are those of the source. No cut-off for these calls is given here.

How the values were obtained:
A549 [1] = experiment: Growth inhibition of human A549 cells after 48 hrs by MTT assay; assay type: functional, cell-based; details: A549, 48 h
Summary of the method: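 A549 cells kept in RPMI 1640 with 10% (v/v) bovine calf serum and 80 U/ml gentamicin at 37 °C, 5% CO2, and seeded in 96-well plates at 6250/cm². They were exposed to compound at 8, 16, 32 and 64 µM for 12, 24 or 48 h. Viability was read by MTT absorbance at 570 nm and expressed as percent of untreated control (n = 3).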

A549 [2] = experiment: Induction of necrosis in human A549 cells at 64 uM after 48 hrs by LDH assay; assay type: functional, cell-based
Summary of the method: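 A549 cells cultured in RPMI 1640 with 10% bovine calf serum were exposed to compound at 64 µM for 48 h. LDH released into the culture medium was measured by absorbance at 340 nm on a UV–vis spectrometer and compared with untreated control cells.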

A549 [3] = experiment: Viability of human A549 cells at 32 uM after 12 hrs by MTT assay relative to control; details: A549, 12 h
A549 [4] = experiment: Viability of human A549 cells at 32 uM after 24 hrs by MTT assay relative to control; details: A549, 24 h
A549 [5] = experiment: Viability of human A549 cells at 32 uM after 48 hrs by MTT assay relative to control; details: A549, 48 h
A549 [6] = experiment: Viability of human A549 cells at 64 uM after 48 hrs by MTT assay relative to control; details: A549, 48 h
A549 [7] = experiment: Induction of apoptosis in human A549 cells assessed as DNA fragmentation at 16 uM after 24 hrs by acridine orange staining; assay type: functional, cell-based
Summary of the method: (§1)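 A549 cells in RPMI 1640 with 10% bovine calf serum were treated with compound at 16 or 32 µM for 24 or 48 h. They were then stained with acridine orange for 1 min at room temperature and imaged by fluorescence microscopy. Nuclear DNA fragmentation, chromatin condensation and the volume of the acidic compartment were scored by eye (n = 4).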

A549 [8] = experiment: Induction of apoptosis in human A549 cells assessed as DNA fragmentation at 32 uM after 24 hrs by acridine orange staining; assay type: functional, cell-based; summary of the method: as §1
A549 [9] = experiment: Induction of apoptosis in human A549 cells assessed as DNA fragmentation at 16 uM after 48 hrs by acridine orange staining; assay type: functional, cell-based; summary of the method: as §1
A549 [10] = experiment: Induction of apoptosis in human A549 cells assessed as DNA fragmentation at 32 uM after 48 hrs by acridine orange staining; assay type: functional, cell-based; summary of the method: as §1
A549 [11] = experiment: Induction of autophagy in human A549 cells assessed as volume of cellular acidic compartment at 32 uM by acridine orange staining; assay type: functional, cell-based; summary of the method: as §1

SMILES	IC50 (A549 [1])	Activity (A549 [2])	further results
O=C1c2cc(-c3ccc(Cl)cc3)nn2CCN1Cc1ccc(Cl)nc1	39.5 µM	inactive	
COc1ccc(-c2cc3n(n2)CCN(CCc2ccc(OC)c(OC)c2)C3=O)cc1	> 64 µM		
O=C1c2cc(-c3ccc(Cl)cc3)nn2CCN1Cc1ccccc1	22.3 µM	inactive	Activity (A549 [7]): inactive; Activity (A549 [8]): inactive; Activity (A549 [9]): inactive; Activity (A549 [10]): inactive; Activity (A549 [11]): Active; viability at 32 µM (A549 [3]): 78.7%; viability at 32 µM (A549 [4]): 73.6%; viability at 32 µM (A549 [5]): 39.2%; viability at 64 µM (A549 [6]): 26.5%
CC(C)(C)c1ccc(CN2CCn3nc(-c4ccc(Cl)cc4)cc3C2=O)cc1	> 64 µM		
COc1ccc(CCN2CCn3nc(-c4ccc(Cl)cc4)cc3C2=O)cc1OC	> 64 µM		
CCCCN1CCn2nc(-c3ccc(OC)cc3)cc2C1=O	62.5 µM		
COc1ccc(-c2cc3n(n2)CCN(Cc2ccc(C(C)(C)C)cc2)C3=O)cc1	50.2 µM	inactive	
CCCCN1CCn2nc(-c3ccc(Cl)cc3)cc2C1=O	29.8 µM	inactive	
COc1ccc(-c2cc3n(n2)CCN(Cc2ccc(Cl)nc2)C3=O)cc1	> 64 µM		

More lines, main results first:

IC50 (A549 [1])	SMILES	Activity (A549 [2])	further results
31 µM	CC(C)N1CCn2nc(-c3ccc(Cl)cc3)cc2C1=O	inactive	viability at 32 µM (A549 [3]): 81.4%; viability at 32 µM (A549 [4]): 75.7%; viability at 32 µM (A549 [5]): 50%; viability at 64 µM (A549 [6]): 34.6%
> 64 µM	COc1ccc(-c2cc3n(n2)CCN(C(C)C)C3=O)cc1		
> 64 µM	O=C1c2cc(-c3ccccc3)nn2CCN1Cc1ccc(Cl)nc1		
> 64 µM	COc1ccc(-c2cc3n(n2)CCN(Cc2ccccc2)C3=O)cc1		
> 64 µM	CC(C)N1CCn2nc(-c3ccccc3)cc2C1=O		
31.5 µM	COc1ccc(CCN2CCn3nc(-c4ccccc4)cc3C2=O)cc1OC	inactive	
> 64 µM	O=C1c2cc(-c3ccccc3)nn2CCN1Cc1ccccc1		
> 64 µM	CCCCN1CCn2nc(-c3ccccc3)cc2C1=O		
> 64 µM	CC(C)(C)c1ccc(CN2CCn3nc(-c4ccccc4)cc3C2=O)cc1		
